Measurements published in ChEMBL document CHEMBL3046803, “Synthesis and insecticidal activities of novel anthranilic diamides containing acylthiourea and acylurea” (2012).
Converted amounts (≈) assume the structure as drawn. The source made the active and inactive calls. The rule behind the calls is not given here.

What was measured:
[1] = system: Culex pipiens pallens; test: Insecticidal activity against Culex pipiens pallens (mosquito) fourth-instar larvae assessed as larvicidal activity at 2 mg/L measured 3 days post dose; format: functional
Method in brief: (§1)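 Mosquito larvicidal test: compounds were dissolved in acetone and diluted with distilled water to the test concentrations.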

[2] = system: Mythimna separata; test: Insecticidal activity against Mythimna separata (Oriental armyworm) fourth-instar larvae infected Zea mays leaves assessed as larvicidal activity at 5 mg/L measured 2 days post dose; format: functional
Method in brief: (§2)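 Foliar application test: individual corn (Tangyu 10) leaves were placed on moistened filter paper in Petri dishes.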

[3] = system: Mythimna separata; test: Insecticidal activity against Mythimna separata (Oriental armyworm) fourth-instar larvae infected Zea mays leaves assessed as larvicidal activity at 10 mg/L measured 2 days post dose; format: functional; method in brief: as §2
[4] = system: Mythimna separata; test: Insecticidal activity against Mythimna separata (Oriental armyworm) fourth-instar larvae infected Zea mays leaves assessed as larvicidal activity at 20 mg/L measured 2 days post dose; format: functional; method in brief: as §2
[5] = system: Mythimna separata; test: Insecticidal activity against Mythimna separata (Oriental armyworm) fourth-instar larvae infected Zea mays leaves assessed as larvicidal activity at 50 mg/L measured 2 days post dose; format: functional; method in brief: as §2
[6] = system: Mythimna separata; test: Insecticidal activity against Mythimna separata (Oriental armyworm) fourth-instar larvae infected Zea mays leaves assessed as larvicidal activity at 100 mg/L measured 2 days post dose; format: functional; method in brief: as §2
[7] = system: Mythimna separata; test: Insecticidal activity against Mythimna separata (Oriental armyworm) fourth-instar larvae infected Zea mays leaves assessed as larvicidal activity at 200 mg/L measured 2 days post dose; format: functional; method in brief: as §2
[8] = target: Voltage-dependent L-type calcium channel, putative (Pediculus humanus subsp. corporis) (UniProt E0VY79); test: Inhibition of voltage-dependent L-type calcium channel in Spodoptera exigua neurons assessed as peak calcium current at 0.1 mM measured 1 min post dose by electrophysiology method (reference value: 104.47 +/- 2.33%); parameters: scale not given: the % may be the effect or the level left
[9] = target: Voltage-dependent L-type calcium channel, putative (Pediculus humanus subsp. corporis) (UniProt E0VY79); test: Inhibition of voltage-dependent L-type calcium channel in Spodoptera exigua neurons assessed as peak calcium current at 0.1 mM measured 2 min post dose by electrophysiology method (reference value: 102.75 +/- 2.45%); parameters: scale not given: the % may be the effect or the level left
[10] = target: Voltage-dependent L-type calcium channel, putative (Pediculus humanus subsp. corporis) (UniProt E0VY79); test: Inhibition of voltage-dependent L-type calcium channel in Spodoptera exigua neurons assessed as peak calcium current at 0.1 mM measured 3 min post dose by electrophysiology method (reference value: 101.76 +/- 2.7%); parameters: scale not given: the % may be the effect or the level left
[11] = target: Voltage-dependent L-type calcium channel, putative (Pediculus humanus subsp. corporis) (UniProt E0VY79); test: Inhibition of voltage-dependent L-type calcium channel in Spodoptera exigua neurons assessed as peak calcium current at 0.001 mM measured 3 min post dose by electrophysiology method (reference value: 101.76 +/- 2.7%); parameters: scale not given: the % may be the effect or the level left
[12] = target: Ryanodien receptor (Spodoptera exigua) (UniProt H9CNL0); test: Inhibition of Ryanodine receptor in Spodoptera exigua neurons assessed as reduction in intracellular calcium level at 1000 mg/L pre-treated with 10 mg/ml heparin and 1 uM thapsigargin by calcium-imaging technique; format: cell-based
Method in brief: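 Primary cultured S. exigua neurons were rinsed in saline, then loaded in the dark at 28 °C with 5 μM fluo-5N for 5 h in Ca-free saline (150 mM NaCl, 4 mM KCl, 2 mM MgCl₂, 2 mM EGTA, 10 mM HEPES, pH 6.9). They were treated with 10 mg/mL heparin for 20 min, then 1 μM thapsigargin for 10 min. Fluorescence was imaged (40× oil, 488/530 nm) and expressed as F/F₀.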

[13] = target: Voltage-dependent L-type calcium channel, putative (Pediculus humanus subsp. corporis) (UniProt E0VY79); test: Inhibition of voltage-dependent L-type calcium channel in Spodoptera exigua neurons assessed as change in […] calcium level at 1000 mg/L measured 10 min post dose by calcium-imaging technique
Method in brief: (§3)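 S. exigua neurons were rinsed in physiological saline (pH 6.9). They were dye-loaded in the dark at 28 °C, either with 10 μM fluo-3-AM for 45 min in standard saline or with 5 μM fluo-5N for 5 h in EGTA Ca-free saline, then rinsed twice. [Ca²⁺]i was imaged on an inverted fluorescence microscope (40× oil, 488/530 nm) over 10 min. F/F₀ is relative to resting baseline; ≥6 repeats; mean ± SD.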

[14] = target: Voltage-dependent L-type calcium channel, putative (Pediculus humanus subsp. corporis) (UniProt E0VY79); test: Inhibition of voltage-dependent L-type calcium channel in Spodoptera exigua neurons assessed as increase in intracellular calcium level at 1000 mg/L measured 10 min post dose by calcium-imaging technique; format: cell-based; method in brief: as §3
[15] = target: Voltage-dependent L-type calcium channel, putative (Pediculus humanus subsp. corporis) (UniProt E0VY79); test: Inhibition of voltage-dependent L-type calcium channel in Spodoptera exigua neurons assessed as peak intracellular calcium level at 1000 mg/L measured 10 min post dose by calcium-imaging technique relative to initial untreated control; format: cell-based; parameters: scale not given: the % may be the effect or the level left; method in brief: as §3
[16] = target: Voltage-dependent L-type calcium channel, putative (Pediculus humanus subsp. corporis) (UniProt E0VY79); test: Inhibition of voltage-dependent L-type calcium channel in Spodoptera exigua neurons assessed as change in peak calcium current at 0.001 mM at -70 mV holding potential measured 1 to 10 min post dose by electrophysiology method
[17] = target: Voltage-dependent L-type calcium channel, putative (Pediculus humanus subsp. corporis) (UniProt E0VY79); test: Inhibition of voltage-dependent L-type calcium channel in Spodoptera exigua neurons assessed as peak calcium current at 0.1 mM at -70 mV holding potential measured 10 min post dose by electrophysiology method
[18] = target: Voltage-dependent L-type calcium channel, putative (Pediculus humanus subsp. corporis) (UniProt E0VY79); test: Inhibition of voltage-dependent L-type calcium channel in Spodoptera exigua neurons assessed as peak calcium current at 0.1 mM at -70 mV holding potential measured 5 min post dose by electrophysiology method
[19] = target: Voltage-dependent L-type calcium channel, putative (Pediculus humanus subsp. corporis) (UniProt E0VY79); test: Inhibition of voltage-dependent L-type calcium channel in Spodoptera exigua neurons assessed as change in peak calcium current at 0.1 mM at -70 mV holding potential measured 1 min post dose by electrophysiology method
[20] = target: Voltage-dependent L-type calcium channel, putative (Pediculus humanus subsp. corporis) (UniProt E0VY79); test: Inhibition of voltage-dependent L-type calcium channel in Spodoptera exigua neurons assessed as peak calcium current at 0.001 mM measured 8 min post dose by electrophysiology method (reference value: 90.85 +/- 0.65%); parameters: scale not given: the % may be the effect or the level left
[21] = target: Voltage-dependent L-type calcium channel, putative (Pediculus humanus subsp. corporis) (UniProt E0VY79); test: Inhibition of voltage-dependent L-type calcium channel in Spodoptera exigua neurons assessed as peak calcium current at 0.1 mM measured 8 min post dose by electrophysiology method (reference value: 90.85 +/- 0.65%); parameters: scale not given: the % may be the effect or the level left
[22] = target: Voltage-dependent L-type calcium channel, putative (Pediculus humanus subsp. corporis) (UniProt E0VY79); test: Inhibition of voltage-dependent L-type calcium channel in Spodoptera exigua neurons assessed as peak calcium current at 0.001 mM measured 5 min post dose by electrophysiology method (reference value: 98.06 +/- 1.01%); parameters: scale not given: the % may be the effect or the level left
[23] = target: Voltage-dependent L-type calcium channel, putative (Pediculus humanus subsp. corporis) (UniProt E0VY79); test: Inhibition of voltage-dependent L-type calcium channel in Spodoptera exigua neurons assessed as peak calcium current at 0.1 mM measured 5 min post dose by electrophysiology method (reference value: 98.06 +/- 1.01%); parameters: scale not given: the % may be the effect or the level left
[24] = target: Voltage-dependent L-type calcium channel, putative (Pediculus humanus subsp. corporis) (UniProt E0VY79); test: Inhibition of voltage-dependent L-type calcium channel in Spodoptera exigua neurons assessed as peak calcium current at 0.001 mM measured 4 min post dose by electrophysiology method (reference value: 99.66 +/- 1.64%); parameters: scale not given: the % may be the effect or the level left
[25] = target: Voltage-dependent L-type calcium channel, putative (Pediculus humanus subsp. corporis) (UniProt E0VY79); test: Inhibition of voltage-dependent L-type calcium channel in Spodoptera exigua neurons assessed as peak calcium current at 0.1 mM measured 4 min post dose by electrophysiology method (reference value: 99.66 +/- 1.64%); parameters: scale not given: the % may be the effect or the level left
[26] = target: Voltage-dependent L-type calcium channel, putative (Pediculus humanus subsp. corporis) (UniProt E0VY79); test: Inhibition of voltage-dependent L-type calcium channel in Spodoptera exigua neurons assessed as peak calcium current at 0.001 mM measured 10 min post dose by electrophysiology method (reference value: 85.44 +/- 1.14%); parameters: scale not given: the % may be the effect or the level left
[27] = target: Voltage-dependent L-type calcium channel, putative (Pediculus humanus subsp. corporis) (UniProt E0VY79); test: Inhibition of voltage-dependent L-type calcium channel in Spodoptera exigua neurons assessed as peak calcium current at 0.1 mM measured 10 min post dose by electrophysiology method (reference value: 85.44 +/- 1.14%); parameters: scale not given: the % may be the effect or the level left
[28] = system: Plutella xylostella; test: Insecticidal activity against Plutella xylostella (diamondback moth) s-instar larvae infected in fresh cabbage leaves assessed as larvicidal activity at 20 mg/L measured 2 days post dose; format: functional
Method in brief: (§4)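 Leaf-dip (spray) test: a 200 mg/L stock in DMF was diluted with distilled water. Cabbage leaf disks (6 × 2 cm) were sprayed for 3 s, dried, and placed individually in glass tubes. Each disk received 30 second-instar larvae. Mortality was scored at 2 days; triplicate.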

[29] = system: Culex pipiens pallens; test: Insecticidal activity against Culex pipiens pallens (mosquito) fourth-instar larvae assessed as larvicidal activity at 0.5 mg/L measured 3 days post dose; format: functional; method in brief: as §1
[30] = system: Culex pipiens pallens; test: Insecticidal activity against Culex pipiens pallens (mosquito) fourth-instar larvae assessed as larvicidal activity at 1 mg/L measured 3 days post dose; format: functional; method in brief: as §1
[31] = system: Plutella xylostella; test: Insecticidal activity against Plutella xylostella (diamondback moth) s-instar larvae infected in fresh cabbage leaves assessed as larvicidal activity measured 2 days post dose; format: functional; conditions: 48 h; method in brief: as §4
[32] = system: Plutella xylostella; test: Insecticidal activity against Plutella xylostella (diamondback moth) s-instar larvae infected in fresh cabbage leaves assessed as larvicidal activity at 0.001 mg/L measured 2 days post dose; format: functional; method in brief: as §4
[33] = system: Plutella xylostella; test: Insecticidal activity against Plutella xylostella (diamondback moth) s-instar larvae infected in fresh cabbage leaves assessed as larvicidal activity at 0.01 mg/L measured 2 days post dose; format: functional; method in brief: as §4
[34] = system: Plutella xylostella; test: Insecticidal activity against Plutella xylostella (diamondback moth) s-instar larvae infected in fresh cabbage leaves assessed as larvicidal activity at 1 mg/L measured 2 days post dose; format: functional; method in brief: as §4
[35] = system: Plutella xylostella; test: Insecticidal activity against Plutella xylostella (diamondback moth) s-instar larvae infected in fresh cabbage leaves assessed as larvicidal activity at 0.1 mg/L measured 2 days post dose; format: functional; method in brief: as §4

Sequence of Voltage-dependent L-type calcium channel, putative (Pediculus humanus subsp. corporis) (E0VY79 as listed by the source): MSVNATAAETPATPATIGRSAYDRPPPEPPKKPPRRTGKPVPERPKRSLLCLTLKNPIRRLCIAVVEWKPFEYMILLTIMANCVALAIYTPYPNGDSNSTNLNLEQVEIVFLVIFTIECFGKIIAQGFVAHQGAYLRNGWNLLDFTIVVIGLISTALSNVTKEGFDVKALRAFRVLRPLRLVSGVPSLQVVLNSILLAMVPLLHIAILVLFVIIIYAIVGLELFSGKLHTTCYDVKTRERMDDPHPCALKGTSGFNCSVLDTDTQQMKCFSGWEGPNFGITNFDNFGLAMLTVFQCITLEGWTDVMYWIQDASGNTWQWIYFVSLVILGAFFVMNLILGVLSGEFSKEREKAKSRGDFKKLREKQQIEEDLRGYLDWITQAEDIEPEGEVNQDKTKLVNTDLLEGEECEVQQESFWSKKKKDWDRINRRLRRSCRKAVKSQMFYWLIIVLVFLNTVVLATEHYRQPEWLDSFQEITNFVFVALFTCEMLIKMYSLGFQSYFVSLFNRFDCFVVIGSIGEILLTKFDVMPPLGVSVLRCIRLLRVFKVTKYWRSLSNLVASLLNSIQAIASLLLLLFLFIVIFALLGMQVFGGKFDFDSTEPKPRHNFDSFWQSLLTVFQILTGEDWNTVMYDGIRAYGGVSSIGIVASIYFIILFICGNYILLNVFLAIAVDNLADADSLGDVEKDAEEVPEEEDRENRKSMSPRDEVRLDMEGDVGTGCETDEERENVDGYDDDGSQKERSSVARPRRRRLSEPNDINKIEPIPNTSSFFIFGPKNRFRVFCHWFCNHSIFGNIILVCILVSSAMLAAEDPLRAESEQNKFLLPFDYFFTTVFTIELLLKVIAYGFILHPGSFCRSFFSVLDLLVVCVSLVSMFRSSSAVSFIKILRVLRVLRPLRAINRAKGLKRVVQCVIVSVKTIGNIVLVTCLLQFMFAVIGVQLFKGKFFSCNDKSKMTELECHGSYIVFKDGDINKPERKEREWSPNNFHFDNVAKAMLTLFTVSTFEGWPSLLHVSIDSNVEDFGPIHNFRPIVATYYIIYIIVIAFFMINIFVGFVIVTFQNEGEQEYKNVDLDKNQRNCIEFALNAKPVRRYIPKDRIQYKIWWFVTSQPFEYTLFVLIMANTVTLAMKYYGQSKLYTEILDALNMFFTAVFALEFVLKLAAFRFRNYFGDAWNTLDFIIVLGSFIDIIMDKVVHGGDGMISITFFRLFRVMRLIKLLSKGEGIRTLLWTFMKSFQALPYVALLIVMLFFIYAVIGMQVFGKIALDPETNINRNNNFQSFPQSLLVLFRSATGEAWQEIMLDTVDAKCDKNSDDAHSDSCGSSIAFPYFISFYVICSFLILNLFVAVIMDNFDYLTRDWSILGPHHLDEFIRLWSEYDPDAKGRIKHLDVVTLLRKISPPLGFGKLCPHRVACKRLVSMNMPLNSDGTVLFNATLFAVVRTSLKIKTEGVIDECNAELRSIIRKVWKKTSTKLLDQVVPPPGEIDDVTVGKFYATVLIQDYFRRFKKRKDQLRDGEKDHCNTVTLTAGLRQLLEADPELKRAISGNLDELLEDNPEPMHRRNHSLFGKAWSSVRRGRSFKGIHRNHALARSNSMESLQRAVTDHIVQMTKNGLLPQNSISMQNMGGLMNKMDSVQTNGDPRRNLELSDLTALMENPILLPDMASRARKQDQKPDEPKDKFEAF

Structure (SMILES) | Activity [1] [%] | Activity [2] [%] | Activity [3] [%] | Activity [4] [%] | Activity [5] [%] | Activity [6] [%] | Activity [7] [%] | Activity [8] [%] | Activity [9] [%] | Activity [10] [%] | inhibition [13] | Activity [14] | Activity [15] [%] | Activity [21] [%] | Activity [28] [%] | LC50 [31] [ng/mL] | Activity [32] [%] | Activity [33] [%] | Activity [34] [%] | Activity [35] [%] | also measured
Cc1cc(Cl)cc(C(=O)NC(C)C)c1NC(=S)NC(=O)c1cc(Cl)nn1-c1ncccc1Cl | 40 | 40 | 100 | 100 | 100 | 100 | 100 | 91.5 | 84.1 | 80.7 | inactive | Active | 117 | 61 | – | – | – | – | – | – | Activity [11]: 95.8%; inhibition [12]: Active; inhibition [16]: inactive; Activity [17]: -1.27 nanoampere; Activity [18]: -1.64 nanoampere; Activity [19]: 10 mV; Activity [20]: 81.2%; Activity [22]: 84.4%; Activity [23]: 70.2%; Activity [24]: 90.1%; Activity [25]: 74.4%; Activity [26]: 74.6%; Activity [27]: 54.7%
CNC(=O)c1cc(Cl)cc(C)c1NC(=O)c1cc(Br)nn1-c1ncccc1Cl [CHLORANTRANILIPROLE] | 100 | 100 | 100 | 100 | 100 | 100 | 100 | 89.6 | 74 | 69.6 | – | – | 123 | 44.3 | 100 | 0.0123 (≈ 0.0255 nM) | 100 | 100 | 100 | 100 | Activity [29]: 100%; Activity [30]: 100%; Activity [23]: 55.8%; Activity [25]: 63.4%; Activity [27]: 39.7%
CNC(=O)c1cc(Cl)cc(C)c1NC(=S)NC(=O)c1cc(C(F)(F)F)nn1-c1ncccc1Cl | – | 50 | 100 | 100 | 100 | 100 | 100 | – | – | – | inactive | Active | 112 | – | 100 | – | 43 | 71 | 100 | 100 | –
Cc1cc(Br)cc(C(=O)NCc2ccccc2)c1NC(=S)NC(=O)c1cc(C(F)(F)F)nn1-c1ncccc1Cl | – | – | 0 | 100 | 100 | 100 | 100 | – | – | – | – | – | – | – | 100 | 0.65 (≈ 0.997 nM) | 57 | 100 | 100 | 100 | –
Cc1cc(Cl)cc(C(=O)NC2CC2)c1NC(=S)NC(=O)c1cc(C(F)(F)F)nn1-c1ncccc1Cl | – | 30 | 100 | 100 | 100 | 100 | 100 | – | – | – | – | – | – | – | 100 | 0.25 (≈ 0.449 nM) | 71 | 100 | 100 | 100 | –
Cc1cc(Cl)cc(C(=O)NC(C)(C)C)c1NC(=S)NC(=O)c1cc(Br)nn1-c1ncccc1Cl | 100 | 40 | 100 | 100 | 100 | 100 | 100 | – | – | – | – | – | – | – | – | – | – | – | – | – | Activity [29]: 30%; Activity [30]: 90%
